{
  "source": "ChEMBL document CHEMBL4765324",
  "about": "“Synthesis and biological evaluation of novel quinoline-piperidine scaffolds as antiplasmodium agents” (Eur J Med Chem, 2020)",
  "key": {"Plasmodium falciparum": {"tested_on": "Plasmodium falciparum", "assay": "Resistance index, ratio of IC50 for antiplasmodial activity against chloroquine-resistant Plasmodium falciparum K1 to IC50 for antiplasmodial activity against chloroquine-sensitive Plasmodium falciparum NF54", "format": "functional", "method_in_brief": "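Asexual blood-stage P. falciparum K1 and NF54 kept in continuous culture (modified Trager–Jensen). Growth read by parasite lactate dehydrogenase assay (modified Makler). Ten 2-fold dilutions in complete medium, from 10 μg/ml to 20 ng/ml (or 1 μg/ml to 2 ng/ml). Chloroquine as reference. Triplicate on one occasion. IC50s from non-linear dose-response fit. RI = IC50 K1/IC50 NF54.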"}, "[1]": {"assay": "Selectivity index, ratio of IC50 for CHO cells to IC50 for antiplasmodial activity against chloroquine-sensitive Plasmodium falciparum NF54", "format": "toxicity", "conditions": "hamster, CHO cells (cytotoxicity) versus Plasmodium falciparum NF54; read-out: Ratio IC50", "method_in_brief": "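CHO cytotoxicity measured by MTT colorimetric assay, using the antiplasmodial stock solutions. Six 10-fold dilutions in complete medium, 100 to 0.001 μg/ml, with emetine as reference. Triplicate on one occasion. IC50 from non-linear dose-response fit. NF54 IC50 came from the parasite lactate dehydrogenase assay. SI = IC50 CHO/IC50 NF54.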"}},
  "data": [
    {"smiles": "C=CCN1C[C@@H](OCc2ccccc2)[C@@H](CNCc2ccc3ccccc3n2)C(C)(C)C1", "note": "(relative stereo)", "values": [
      {"measurement": "Ratio IC50", "setting": "Plasmodium falciparum", "result": 1.8}
    ]},
    {"smiles": "Clc1ccc2c(NCC3CC4(c5ccccc5)CCN3C4)ccnc2c1", "note": "(mixture of isomers)", "values": [
      {"measurement": "Ratio IC50", "setting": "Plasmodium falciparum", "result": 1.6}
    ]},
    {"smiles": "c1ccc(C23CCN(C2)C(CNc2ccnc4ccccc24)C3)cc1", "note": "(mixture of isomers)", "values": [
      {"measurement": "Ratio IC50", "setting": "Plasmodium falciparum", "result": 1.5}
    ]},
    {"smiles": "C=CCN1C[C@@H](OCc2ccccc2)[C@@H](CNCc2cc3ccccc3nc2Cl)C(C)(C)C1", "note": "(relative stereo)", "values": [
      {"measurement": "Ratio IC50", "setting": "Plasmodium falciparum", "result": 1.5}
    ]},
    {"smiles": "C=CCN1CCC(CNc2ccnc3ccccc23)C(C)(C)C1", "note": "(stereo not given)", "values": [
      {"measurement": "Ratio IC50", "setting": "Plasmodium falciparum", "result": 0.3}
    ]},
    {"smiles": "C=CCN1CCC(CNc2ccnc3cc(Cl)ccc23)C(C)(C)C1", "note": "(stereo not given)", "values": [
      {"measurement": "Ratio IC50", "setting": "Plasmodium falciparum", "result": 1.7}
    ]},
    {"smiles": "C=CCN1C[C@@H](OCc2ccccc2)[C@@H](CNCc2ccnc3ccccc23)C(C)(C)C1", "note": "(relative stereo)", "values": [
      {"measurement": "Ratio IC50", "setting": "Plasmodium falciparum", "result": 1.5}
    ]},
    {"smiles": "C=CCN1C[C@@H](OCc2ccccc2)[C@@H](CNc2ccnc3cc(Cl)ccc23)C(C)(C)C1", "note": "(relative stereo)", "values": [
      {"measurement": "selectivity ratio", "setting": "[1]", "result": 10100},
      {"measurement": "Ratio IC50", "setting": "Plasmodium falciparum", "result": 2.2}
    ]},
    {"smiles": "Oc1cccc2ccc(CNCC3CC4(c5ccccc5)CCN3C4)nc12", "note": "(mixture of isomers)", "values": [
      {"measurement": "Ratio IC50", "setting": "Plasmodium falciparum", "result": 6.4}
    ]}
  ]
}
